Tested on: Liver microsome
Test: Metabolic stability in rat liver microsomes at 2 uM after 1 hr by ZQ-LC-MS analysis
Assay type: ADME
Settings: not given

Structure (SMILES) | Stability
CN(C)c1ccc(C2=C[C@@H]3C[C@@]4(OC(=O)C=C24)[C@H]2CCCCN32)cc1 | Unstable
O=C1C=C2C(C#CCCCCl)=C[C@@H]3C[C@@]2(O1)[C@H]1CCCCN31 | Unstable
O=C1C=C2C(C#Cc3ccccc3)=C[C@@H]3C[C@@]2(O1)[C@H]1CCCCN31 | Unstable

Tested on: not listed separately
Test: Antiproliferative activity against human HCT116 cells assessed as reduction in cell viability at 20 uM after 72 hrs by ATPlite assay
Assay type: functional
Settings: HCT-116, 72 h, read-out: GI
Outline: (§1)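 HCT-116 human colon cancer cells exposed to compound for 72 h at 20, 10 or 1 μM. Growth inhibition is expressed as percentage relative to nontreated cells.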

Structure (SMILES) | inhibition of growth at 20 µM
O=C1C=C2C(c3ccc(Br)cc3)=C[C@@H]3C[C@@]2(O1)[C@H]1CCCCN31 | 60.1%
CN(C)c1ccc(C2=C[C@@H]3C[C@@]4(OC(=O)C=C24)[C@H]2CCCCN32)cc1 | 19.3%
O=C1C=C2C(c3ccccc3)=C[C@@H]3C[C@@]2(O1)[C@H]1CCCCN31 | 24.1%
COC(=O)c1ccc(C2=C[C@@H]3C[C@@]4(OC(=O)C=C24)[C@H]2CCCCN32)cc1 | 23.9%
O=C1C=C2C(C#CCCCCl)=C[C@@H]3C[C@@]2(O1)[C@H]1CCCCN31 | 99.2%
O=C1C=C2C(C#Cc3ccc(F)cc3)=C[C@@H]3C[C@@]2(O1)[C@H]1CCCCN31 | 100%
O=C1C=C2C(c3ccc(C(F)(F)F)cc3)=C[C@@H]3C[C@@]2(O1)[C@H]1CCCCN31 | 80.4%
CCN(CC)c1ccc(C#CC2=C[C@@H]3C[C@@]4(OC(=O)C=C24)[C@H]2CCCCN32)cc1 | 100%
O=C1C=C2C(C#CCO)=C[C@@H]3C[C@@]2(O1)[C@H]1CCCCN31 | 98.9%
Cc1ccc(C2=C[C@@H]3C[C@@]4(OC(=O)C=C24)[C@H]2CCCCN32)cc1 | 30%
O=C1C=C2C(c3ccc(-c4ccccc4)cc3)=C[C@@H]3C[C@@]2(O1)[C@H]1CCCCN31 | 82.8%
O=C1C=C2C(I)=C[C@@H]3C[C@@]2(O1)[C@H]1CCCCN31 | 100%
O=C1C=C2C(C#Cc3ccc(N4CCCCC4)cc3)=C[C@@H]3C[C@@]2(O1)[C@H]1CCCCN31 | 100%
CCCCC#CC1=C[C@@H]2C[C@@]3(OC(=O)C=C13)[C@H]1CCCCN21 | 99.5%
O=C1C=C2C(C#CC3CC3)=C[C@@H]3C[C@@]2(O1)[C@H]1CCCCN31 | 93.9%
O=C1C=C2C(C#Cc3cccnc3)=C[C@@H]3C[C@@]2(O1)[C@H]1CCCCN31 | 100%
O=C1C=C2C(C#CCCCO)=C[C@@H]3C[C@@]2(O1)[C@H]1CCCCN31 | 96.9%
O=Cc1ccc(C2=C[C@@H]3C[C@@]4(OC(=O)C=C24)[C@H]2CCCCN32)cc1 | 34.6%
O=C1C=C2C(C#Cc3ccccc3)=C[C@@H]3C[C@@]2(O1)[C@H]1CCCCN31 | 100%

Tested on: not listed separately
Test: Antiproliferative activity against human HCT116 cells assessed as reduction in cell viability after 72 hrs by ATPlite assay
Assay type: functional, cell-based
Settings: HCT-116, 72 h
Outline: (§2)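 IC50 determined in human cancer cell lines (HCT-116, A-375 melanoma, HL-60, A-549). Camptothecin and etoposide served as reference compounds.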

Structure (SMILES) | IC50
O=C1C=C2C(C#Cc3ccc(F)cc3)=C[C@@H]3C[C@@]2(O1)[C@H]1CCCCN31 | 2.47 µM

Tested on: Plasma
Test: Metabolic stability in mouse plasma at 5 uM after 2 hrs by ZQ-LC-MS analysis
Assay type: ADME, cell-free
Settings: not given
Outline: (§3)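 Compounds were incubated in rat, mouse and human plasma for 120 min at 37 °C. The result is reported as the percentage of parent compound remaining.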

Structure (SMILES) | Stability
CN(C)c1ccc(C2=C[C@@H]3C[C@@]4(OC(=O)C=C24)[C@H]2CCCCN32)cc1 | Stable
O=C1C=C2C(C#Cc3ccccc3)=C[C@@H]3C[C@@]2(O1)[C@H]1CCCCN31 | Unstable

Tested on: not listed separately
Test: Antiproliferative activity against human HCT116 cells assessed as reduction in cell viability at 10 uM after 72 hrs by ATPlite assay
Assay type: functional
Settings: HCT-116, 72 h, read-out: GI
Outline: as §1

Structure (SMILES) | inhibition of growth at 10 µM
O=C1C=C2C(c3ccc(Br)cc3)=C[C@@H]3C[C@@]2(O1)[C@H]1CCCCN31 | 23%
CN(C)c1ccc(C2=C[C@@H]3C[C@@]4(OC(=O)C=C24)[C@H]2CCCCN32)cc1 | 5.6%
O=C1C=C2C(c3ccccc3)=C[C@@H]3C[C@@]2(O1)[C@H]1CCCCN31 | 9.2%
COC(=O)c1ccc(C2=C[C@@H]3C[C@@]4(OC(=O)C=C24)[C@H]2CCCCN32)cc1 | 10.5%
O=C1C=C2C(C#CCCCCl)=C[C@@H]3C[C@@]2(O1)[C@H]1CCCCN31 | 97.8%
O=C1C=C2C(C#Cc3ccc(F)cc3)=C[C@@H]3C[C@@]2(O1)[C@H]1CCCCN31 | 99.9%
O=C1C=C2C(c3ccc(C(F)(F)F)cc3)=C[C@@H]3C[C@@]2(O1)[C@H]1CCCCN31 | 47.9%
CCN(CC)c1ccc(C#CC2=C[C@@H]3C[C@@]4(OC(=O)C=C24)[C@H]2CCCCN32)cc1 | 100%
O=C1C=C2C(C#CCO)=C[C@@H]3C[C@@]2(O1)[C@H]1CCCCN31 | 94.9%
Cc1ccc(C2=C[C@@H]3C[C@@]4(OC(=O)C=C24)[C@H]2CCCCN32)cc1 | 11.7%
O=C1C=C2C(c3ccc(-c4ccccc4)cc3)=C[C@@H]3C[C@@]2(O1)[C@H]1CCCCN31 | 52.6%
O=C1C=C2C(I)=C[C@@H]3C[C@@]2(O1)[C@H]1CCCCN31 | 100%
O=C1C=C2C(C#Cc3ccc(N4CCCCC4)cc3)=C[C@@H]3C[C@@]2(O1)[C@H]1CCCCN31 | 100%
CCCCC#CC1=C[C@@H]2C[C@@]3(OC(=O)C=C13)[C@H]1CCCCN21 | 98.1%
O=C1C=C2C(C#CC3CC3)=C[C@@H]3C[C@@]2(O1)[C@H]1CCCCN31 | 94.8%
O=C1C=C2C(C#Cc3cccnc3)=C[C@@H]3C[C@@]2(O1)[C@H]1CCCCN31 | 100%
O=C1C=C2C(C#CCCCO)=C[C@@H]3C[C@@]2(O1)[C@H]1CCCCN31 | 64.3%
O=Cc1ccc(C2=C[C@@H]3C[C@@]4(OC(=O)C=C24)[C@H]2CCCCN32)cc1 | 9.5%
O=C1C=C2C(C#Cc3ccccc3)=C[C@@H]3C[C@@]2(O1)[C@H]1CCCCN31 | 100%

Tested on: not listed separately
Test: Antiproliferative activity against human HL60 cells assessed as reduction in cell viability after 72 hrs by ATPlite assay
Assay type: functional, cell-based
Settings: HL-60, 72 h
Outline: as §2

Structure (SMILES) | IC50
O=C1C=C2C(C#Cc3ccc(F)cc3)=C[C@@H]3C[C@@]2(O1)[C@H]1CCCCN31 | > 10 µM
O=C1C=C2C(C#Cc3cccnc3)=C[C@@H]3C[C@@]2(O1)[C@H]1CCCCN31 | > 10 µM

Tested on: A549
Test: Antiproliferative activity against human A549 cells assessed as reduction in cell viability after 72 hrs by ATPlite assay
Assay type: functional, cell-based
Settings: A549, 72 h
Outline: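 IC50 values were determined on a panel of four human cancer lines (HCT-116, A-549, HL-60, A-375), with camptothecin and etoposide as reference compounds.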

Structure (SMILES) | IC50
O=C1C=C2C(C#Cc3ccc(F)cc3)=C[C@@H]3C[C@@]2(O1)[C@H]1CCCCN31 | 3.99 µM
O=C1C=C2C(C#Cc3cccnc3)=C[C@@H]3C[C@@]2(O1)[C@H]1CCCCN31 | 4.4 µM

Tested on: not listed separately
Test: Metabolic stability in mouse liver microsomes at 2 uM after 1 hr by ZQ-LC-MS analysis
Assay type: ADME
Settings: not given

Structure (SMILES) | Stability
CN(C)c1ccc(C2=C[C@@H]3C[C@@]4(OC(=O)C=C24)[C@H]2CCCCN32)cc1 | Unstable
O=C1C=C2C(C#CCCCCl)=C[C@@H]3C[C@@]2(O1)[C@H]1CCCCN31 | Unstable
O=C1C=C2C(C#Cc3ccccc3)=C[C@@H]3C[C@@]2(O1)[C@H]1CCCCN31 | Unstable

Tested on: Liver microsome
Test: Metabolic stability in human liver microsomes at 2 uM after 1 hr by ZQ-LC-MS analysis
Assay type: ADME
Settings: not given

Structure (SMILES) | Stability
CN(C)c1ccc(C2=C[C@@H]3C[C@@]4(OC(=O)C=C24)[C@H]2CCCCN32)cc1 | Unstable
O=C1C=C2C(C#CCCCCl)=C[C@@H]3C[C@@]2(O1)[C@H]1CCCCN31 | Unstable
O=C1C=C2C(C#Cc3ccccc3)=C[C@@H]3C[C@@]2(O1)[C@H]1CCCCN31 | Unstable

Tested on: Plasma
Test: Metabolic stability in rat plasma at 5 uM after 2 hrs by ZQ-LC-MS analysis
Assay type: ADME, cell-free
Settings: not given
Outline: as §3

Structure (SMILES) | Stability
CN(C)c1ccc(C2=C[C@@H]3C[C@@]4(OC(=O)C=C24)[C@H]2CCCCN32)cc1 | Stable
O=C1C=C2C(C#Cc3ccccc3)=C[C@@H]3C[C@@]2(O1)[C@H]1CCCCN31 | Unstable

Tested on: A-375
Test: Antiproliferative activity against human A375 cells assessed as reduction in cell viability after 72 hrs by ATPlite assay
Assay type: functional, cell-based
Settings: A-375, 72 h
Outline: as §2

Structure (SMILES) | IC50
O=C1C=C2C(C#Cc3ccc(F)cc3)=C[C@@H]3C[C@@]2(O1)[C@H]1CCCCN31 | 2.82 µM
O=C1C=C2C(C#Cc3cccnc3)=C[C@@H]3C[C@@]2(O1)[C@H]1CCCCN31 | 0.95 µM

Tested on: not listed separately
Test: Antiproliferative activity against human HCT116 cells assessed as reduction in cell viability at 1 uM after 72 hrs by ATPlite assay
Assay type: functional
Settings: HCT-116, 72 h, read-out: GI
Outline: as §1

Structure (SMILES) | inhibition of growth at 1 µM
O=C1C=C2C(c3ccc(Br)cc3)=C[C@@H]3C[C@@]2(O1)[C@H]1CCCCN31 | -5.2%
CN(C)c1ccc(C2=C[C@@H]3C[C@@]4(OC(=O)C=C24)[C@H]2CCCCN32)cc1 | -1.4%
O=C1C=C2C(c3ccccc3)=C[C@@H]3C[C@@]2(O1)[C@H]1CCCCN31 | -3.8%
COC(=O)c1ccc(C2=C[C@@H]3C[C@@]4(OC(=O)C=C24)[C@H]2CCCCN32)cc1 | -3.6%
O=C1C=C2C(C#CCCCCl)=C[C@@H]3C[C@@]2(O1)[C@H]1CCCCN31 | 6.1%
O=C1C=C2C(C#Cc3ccc(F)cc3)=C[C@@H]3C[C@@]2(O1)[C@H]1CCCCN31 | 87.3%
O=C1C=C2C(c3ccc(C(F)(F)F)cc3)=C[C@@H]3C[C@@]2(O1)[C@H]1CCCCN31 | -1.5%
CCN(CC)c1ccc(C#CC2=C[C@@H]3C[C@@]4(OC(=O)C=C24)[C@H]2CCCCN32)cc1 | 98.2%
O=C1C=C2C(C#CCO)=C[C@@H]3C[C@@]2(O1)[C@H]1CCCCN31 | 5%
Cc1ccc(C2=C[C@@H]3C[C@@]4(OC(=O)C=C24)[C@H]2CCCCN32)cc1 | 0.3%
O=C1C=C2C(c3ccc(-c4ccccc4)cc3)=C[C@@H]3C[C@@]2(O1)[C@H]1CCCCN31 | 5.4%
O=C1C=C2C(I)=C[C@@H]3C[C@@]2(O1)[C@H]1CCCCN31 | 80.9%
O=C1C=C2C(C#Cc3ccc(N4CCCCC4)cc3)=C[C@@H]3C[C@@]2(O1)[C@H]1CCCCN31 | 98%
CCCCC#CC1=C[C@@H]2C[C@@]3(OC(=O)C=C13)[C@H]1CCCCN21 | 7.6%
O=C1C=C2C(C#CC3CC3)=C[C@@H]3C[C@@]2(O1)[C@H]1CCCCN31 | 5.9%
O=C1C=C2C(C#Cc3cccnc3)=C[C@@H]3C[C@@]2(O1)[C@H]1CCCCN31 | 96.4%
O=C1C=C2C(C#CCCCO)=C[C@@H]3C[C@@]2(O1)[C@H]1CCCCN31 | 5.9%
O=Cc1ccc(C2=C[C@@H]3C[C@@]4(OC(=O)C=C24)[C@H]2CCCCN32)cc1 | -0.7%
O=C1C=C2C(C#Cc3ccccc3)=C[C@@H]3C[C@@]2(O1)[C@H]1CCCCN31 | 91.9%

Tested on: Plasma
Test: Metabolic stability in human plasma at 5 uM after 2 hrs by ZQ-LC-MS analysis
Assay type: ADME, cell-free
Settings: not given
Outline: as §3

Structure (SMILES) | Stability
CN(C)c1ccc(C2=C[C@@H]3C[C@@]4(OC(=O)C=C24)[C@H]2CCCCN32)cc1 | Stable
O=C1C=C2C(C#Cc3ccccc3)=C[C@@H]3C[C@@]2(O1)[C@H]1CCCCN31 | Unstable
